Experimental data of several laboratories.
Target: Casein kinase I isoform gamma-1 (CSNK1G1, Homo sapiens, UniProt Q9HCP0)

read-out	action	method	concentration	endpoint	value	SMILES
enzyme activity	inhibitor		1 µM	inhibition	0%	CO[C@@H]1[C@H](N(C)C(=O)c2ccccc2)C[C@H]2O[C@]1(C)n1c3ccccc3c3c4c(c5c6ccccc6n2c5c31)C(=O)NC4
cell-free assay			0.1 µM	remaining signal	72%	C1=C/COCc2cc(ccc2OCCN2CCCC2)Nc2nccc(n2)-c2cccc(c2)COC/1
cell-free assay			1 µM	remaining signal	100%	C[C@H]1CC[C@H](n2c3cnccc3c3cnc(Nc4ccc5c(n4)CCN(C(=O)CO)C5)nc32)CC1
binding		competition with immobilised ligand	0.5 µM	remaining binding	100%	CCCCC(=O)Nc1ccc(-c2ccc3ncn(CCC)c(=O)c3c2)cn1
binding			1 µM	remaining binding	100%	CN1CCN(C(=O)c2ccc(NC(=O)Nc3ccc(N(C)c4ccnc(Nc5ccc(CS(C)(=O)=O)cc5)n4)cc3)cc2)CC1
enzyme activity	inhibitor		0.2 µM	inhibition	4.78%	C#Cc1cc(-c2cc(Nc3nc(N[C@@H](C)c4ccc(F)cn4)ncc3Cl)n[nH]2)ccc1C=O
enzyme activity	inhibitor		1 µM	inhibition	7%	C=CC(=O)N1CCC[C@@H](n2nc(-c3ccc(Oc4ccccc4)cc3)c3c(N)ncnc32)C1
enzyme activity	inhibitor		0.1 µM	inhibition	-2.19%	Cc1cc(O)c(-c2ccc([C@@H](C)CN(C)C)cc2)c2c1[nH]c(=O)c1sccc12
enzyme activity	inhibitor		1 µM	activity vs control	96%	CC(C)S(=O)(=O)c1ccc2nccc(Nc3ccc4sc(C5CCCC5)nc4c3)c2c1
